Source: ChEMBL document CHEMBL1123282, “Antiinflammatory activity of substituted 6-hydroxypyrimido[2,1-f]purine-2,4,8(1H,3H,9H)-triones. Atypical nonsteroidal antiinflammatory agents” (J Med Chem, 1986)

How the values were obtained:
Rattus norvegicus [1] = assay: Compound was tested in vivo for antiinflammatory activity against chronic adjuvant arthritic rat by therapeutic percentage inhibition 1 degree paw after peroral administration of 10 mg/kg of dose; type: functional; conditions: route oral
[2] = Plasma level data at a dose of 36 mg/kg, iv after 1 hr; type: ADME, organism-based; set-up: dose 36 mg/kg, route intravenous; conditions: read-out: Plasma level
Outline: (§1)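 Male Lewis rats get a single iv or oral dose of the sodium salt, suspended in 0.4% (w/v) methyl cellulose. Plasma drug levels are measured by HPLC at the timed points and given as mean ± SD, n = 3.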

[3] = Plasma level data at a dose of 36 mg/kg, iv after 4 hr; type: ADME, organism-based; set-up: dose 36 mg/kg, route intravenous; conditions: read-out: Plasma level; outline: as §1
Rattus norvegicus [4] = assay: Compound was tested in vivo for antiinflammatory activity against chronic adjuvant arthritic rat by therapeutic percentage inhibition 1 degree paw after peroral administration of 30 mg/kg of dose; type: functional
[5] = Plasma level data at a dose of 36 mg/kg, po after 1 hr; type: ADME, organism-based; set-up: dose 36 mg/kg, route oral; conditions: read-out: Plasma level; outline: as §1
[6] = Plasma level data at a dose of 36 mg/kg, iv after 12 hr; type: ADME, organism-based; set-up: dose 36 mg/kg, route intravenous; conditions: read-out: Plasma level; outline: as §1
[7] = Plasma level data at a dose of 36 mg/kg, po after 12 hr; type: ADME, organism-based; set-up: dose 36 mg/kg, route oral; conditions: read-out: Plasma level
Outline: (§2)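 Male Lewis rats given a single po dose of the sodium salt suspended in 0.4% (w/v) methyl cellulose. Plasma drug levels measured by HPLC at set times up to 12 h; values are mean ± SD, n = 3.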

Rattus norvegicus [8] = assay: Compound was tested for intestinal Ulcerogenic effect in rats at a dose of 300 mg/kg; type: functional
Outline: (§3)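 Normal fed rats were gavaged once daily for three consecutive days at 10–300 mg/kg and killed 24 h after the last dose. Intestines were examined for ulcers, recording incidence per group of 8 and a lesion score (±SE).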

Rattus norvegicus [9] = assay: Compound was tested in vivo against chronic adjuvant arthritic rat by therapeutic inhibition 2 degree paw. Relative potency with respect to (8-Benzyl-5-hydroxy-1,3-dimethyl-6-propyl-1H,8H-1,3,4b,8,9-pentaaza-fluorene-2,4,7-trione); type: functional
Rattus norvegicus [10] = assay: Compound was tested in vivo for antiinflammatory activity against chronic adjuvant arthritic rat by therapeutic percentage inhibition 2 degree paw after peroral administration of 10 mg/kg of dose; type: functional; conditions: route oral
[11] = Plasma level data at a dose of 36 mg/kg, iv after 6 hr; type: ADME, organism-based; set-up: dose 36 mg/kg, route intravenous; conditions: read-out: Plasma level; outline: as §1
Rattus norvegicus [12] = assay: Compound was tested in vivo for antiinflammatory activity against chronic adjuvant arthritic rat by therapeutic percentage inhibition 1 degree paw after peroral administration of 3.3 mg/kg of dose; type: functional; conditions: route oral
Rattus norvegicus [13] = assay: Compound was tested in vivo for antiinflammatory activity against chronic adjuvant arthritic rat by therapeutic percentage inhibition 2 degree paw after peroral administration of 3.3 mg/kg of dose; type: functional; conditions: route oral
Rattus norvegicus [14] = assay: C(compound) was tested for intestinal Ulcerogenic effect in rats at a dose of 30 mg/kg; type: functional; outline: as §3
[15] = Plasma level data at a dose of 36 mg/kg, po after 6 hr; type: ADME, organism-based; set-up: dose 36 mg/kg, route oral; conditions: read-out: Plasma level; outline: as §2
[16] = Plasma level data at a dose of 36 mg/kg, po after 4 hr; type: ADME, organism-based; set-up: dose 36 mg/kg, route oral; conditions: read-out: Plasma level; outline: as §2
[17] = Plasma level data at a dose of 36 mg/kg, iv after 2 hr; type: ADME, organism-based; set-up: dose 36 mg/kg, route intravenous; conditions: read-out: Plasma level; outline: as §1
Rattus norvegicus [18] = assay: Compound was tested for intestinal ulcerogenic effect in rats, activity expressed as ulcer incidence at a dose of 30 mg/kg; type: functional; outline: as §3
Rattus norvegicus [19] = assay: Compound was tested in vivo against chronic adjuvant arthritic rat by prophylactic inhibition 1 degree paw. Relative potency with respect to (8-Benzyl-5-hydroxy-1,3-dimethyl-6-propyl-1H,8H-1,3,4b,8,9-pentaaza-fluorene-2,4,7-trione); type: functional
Rattus norvegicus [20] = assay: Compound was tested for gastric ulcerogenic effect in rats, activity expressed as lesion length at a dose of 10 mg/kg
Rattus norvegicus [21] = assay: Compound was tested for intestinal ulcerogenic effect in rats, activity expressed as ulcer incidence at a dose of 300 mg/kg; type: functional; outline: as §3
Rattus norvegicus [22] = assay: Compound was tested for intestinal ulcerogenic effect in rats at a dose of 10 mg/kg; type: functional; outline: as §3
Rattus norvegicus [23] = species on record: Rattus norvegicus; assay: Delayed Type hypersensitivity (DTH) is measured by increase in ear thickness 24 hours after antigen injection into pinna 10e-3; type: functional
Rattus norvegicus [24] = assay: Compound was tested for gastric ulcerogenic effect in rats, activity expressed as lesion length at a dose of 300 mg/kg
Rattus norvegicus [25] = assay: Compound was tested in vivo for antiinflammatory activity against chronic adjuvant arthritic rat by therapeutic inhibition 1 degree paw after peroral administration of 18 mg/kg of dose; type: functional; conditions: route oral
Rattus norvegicus [26] = assay: Compound was tested for intestinal ulcerogenic effect in rats, activity expressed as lesion score at a dose of 100 mg/kg; type: functional; outline: as §3
Rattus norvegicus [27] = assay: Compound was tested for intestinal ulcerogenic effect in rats, activity expressed as lesion score at a dose of 300 mg/kg; type: functional; outline: as §3
Rattus norvegicus [28] = assay: Compound was tested for intestinal ulcerogenic effect in rats at a dose of 100 mg/kg; type: functional; outline: as §3
Rattus norvegicus [29] = assay: compound was tested for antiinflammatory activity against collagen II arthritis in rats, activity% inhibition in injected paw edema; type: functional
Outline: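 Arthritis induced in rats by injection of bovine articular cartilage type II collagen (dissolved in 0.01 M AcOH, dialysed against saline) mixed 1:1 with incomplete Freund's adjuvant. Paw inflammation checked weekly for 7 weeks. Inhibition = [Δpaw vol(collagen) − Δpaw vol(collagen + drug)]/[Δpaw vol(collagen) − Δpaw vol(ICFA control)] × 100. Bone damage scored by lateral-projection radiography; p ≤ 0.05 by Student's t-test.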

[30] = Plasma level data at a dose of 20 mg/kg, iv after 2 hr; type: ADME, organism-based; set-up: dose 20 mg/kg, route intravenous; conditions: read-out: Plasma level; outline: as §1
[31] = Plasma level data at a dose of 20 mg/kg, iv after 6 hr; type: ADME, organism-based; set-up: dose 20 mg/kg, route intravenous; conditions: read-out: Plasma level; outline: as §1
Rattus norvegicus [32] = species on record: Rattus norvegicus; assay: Delayed Type hypersensitivity (DTH) is measured by increase in ear thickness 24 hours after antigen injection into pinna; type: functional
[33] = Plasma level data at a dose of 20mg/kg, po after 2 hr; type: ADME, organism-based; conditions: read-out: Plasma level; outline: as §1
[34] = Plasma level data at a dose of 20 mg/kg, iv after 12 hr; type: ADME, organism-based; set-up: dose 20 mg/kg, route intravenous; conditions: read-out: Plasma level; outline: as §1
[35] = Plasma level data at a dose of 20 mg/kg, po after 0.25 hr; type: ADME, organism-based; set-up: dose 20 mg/kg, route oral; conditions: read-out: Plasma level; outline: as §1
Rattus norvegicus [36] = assay: Compound was tested in vivo for antiinflammatory activity against chronic adjuvant arthritic rat by therapeutic inhibition 1 degree paw after peroral administration of 1 mg/kg of dose; type: functional; conditions: route oral
Rattus norvegicus [37] = assay: Compound was tested in vivo for antiinflammatory activity against chronic adjuvant arthritic rat by therapeutic inhibition 2 degree paw after peroral administration of 1 mg/kg of dose; type: functional; conditions: route oral
Rattus norvegicus [38] = assay: Compound was tested in vivo for antiinflammatory activity against chronic adjuvant arthritic rat by therapeutic inhibition 2 degree paw after peroral administration of 3 mg/kg of dose; type: functional; conditions: route oral
Rattus norvegicus [39] = assay: Compound was tested in vivo for antiinflammatory activity against chronic adjuvant arthritic rat by therapeutic inhibition 1 degree paw after peroral administration of 3 mg/kg of dose; type: functional; conditions: route oral
[40] = Plasma level data at a dose of 20mg/kg, po after 6 hr; type: ADME, organism-based; conditions: read-out: Plasma level; outline: as §1
[41] = Plasma level data at a dose of 20 mg/kg, iv after 0.5 hr; type: ADME, organism-based; set-up: dose 20 mg/kg, route intravenous; conditions: read-out: Plasma level; outline: as §1
[42] = Plasma level data at a dose of 20 mg/kg, po after 1 hr; type: ADME, organism-based; set-up: dose 20 mg/kg, route oral; conditions: read-out: Plasma level; outline: as §1
[43] = Plasma level data at a dose of 20 mg/kg, iv after 1 hr; type: ADME, organism-based; set-up: dose 20 mg/kg, route intravenous; conditions: read-out: Plasma level; outline: as §1

CCCc1c(O)n(Cc2ccc(F)cc2)c2nc3c(c(=O)n(C)c(=O)n3C)n2c1=O
inhibition in vivo at 10 mg/kg (Rattus norvegicus [1]): 27% | concentration at 1 h [2]: 107000 ng/mL | concentration at 4 h [3]: 72400 ng/mL | inhibition in vivo at 30 mg/kg (Rattus norvegicus [4]; Rattus norvegicus, po): 47% | Inhibition (Rattus norvegicus [4]; route oral, 30 mg/kg): 47% | concentration at 1 h [5]: 23100 ng/mL | concentration at 12 h [6]: 88300 ng/mL | concentration at 12 h [7]: 35900 ng/mL | Ulcer incidence (Rattus norvegicus [8]): 0 number/group | Relative potency (Rattus norvegicus [9]): 0.9 | inhibition in vivo at 10 mg/kg (Rattus norvegicus [10]): 38% | concentration at 6 h [11]: 78300 ng/mL | inhibition in vivo at 3.3 mg/kg (Rattus norvegicus [12]): 7% | inhibition in vivo at 3.3 mg/kg (Rattus norvegicus [13]): 30% | Ulcer incidence (Rattus norvegicus [14]): 0 number/group | concentration at 6 h [15]: 21000 ng/mL | concentration at 4 h [16]: 41800 ng/mL | concentration at 2 h [17]: 128000 ng/mL

CC(C)=CCc1c(O)n(Cc2ccc(F)cc2)c2nc3c(c(=O)n(C)c(=O)n3C)n2c1=O
Ulcer incidence (Rattus norvegicus [18]): 0 number/group | Relative potency (Rattus norvegicus [19]): 1.1 | Length (Rattus norvegicus [20]): 0 mm rat-1 | Ulcer incidence (Rattus norvegicus [21]): 2 number/group | Ulcer incidence (Rattus norvegicus [22]): 0 number/group | DTH (Rattus norvegicus [23]): 47.3 10e-3mm | Length (Rattus norvegicus [24]): 3 mm rat-1 | inhibition in vivo at 18 mg/kg (Rattus norvegicus [25]): 39% | Lesion length (Rattus norvegicus [26]): 0 mm rat-1 | Lesion length (Rattus norvegicus [27]): 0.2 mm rat-1 | Ulcer incidence (Rattus norvegicus [28]): 0 number/group

CC(C)=CCc1c(O)n(Cc2ccccc2)c2nc3c(c(=O)n(C)c(=O)n3C)n2c1=O
Inhibition (Rattus norvegicus [29]): 0% | concentration at 2 h [30]: 53800 ng/mL | concentration at 6 h [31]: 35100 ng/mL | DTH (Rattus norvegicus [32]): 0.0582 mm | concentration at 2 h [33]: 21900 ng/mL | concentration at 12 h [34]: 10600 ng/mL | concentration at 0.25 h [35]: 2400 ng/mL | inhibition in vivo at 1 mg/kg (Rattus norvegicus [36]): 0% | inhibition in vivo at 1 mg/kg (Rattus norvegicus [37]): 37% | inhibition in vivo at 3 mg/kg (Rattus norvegicus [38]): 51% | inhibition in vivo at 3 mg/kg (Rattus norvegicus [39]): 22% | concentration at 6 h [40]: 37000 ng/mL | concentration at 0.5 h [41]: 78600 ng/mL | concentration at 1 h [42]: 17300 ng/mL | concentration at 1 h [43]: 74700 ng/mL
